Compound activity as filed in PubChem.
APP 5'UTR act: APP 5'UTR luciferase reporter activation; SH-SY5Y APP 5'UTR luciferase reporter, luminescence; zero percent = DMSO vehicle wells; activation, % at 2 µM; actives 1% (n = 190,000);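 active = activation above a set limit, based on mean plus 3 SD of controls, cut at about 140% in these data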
STAT3 inh: reduces IL-6 driven STAT3 reporter signal. U3A cells, IL-6 STAT3-luciferase reporter, luminescence; host cell line lacks STAT1. inhibition, % at 5.5 µM. actives 0.89% (n = 190,000);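 active = inhibition above the mean inhibition across all screened compounds plus 3 SD, cut at about 44% in these data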
NF-kB expr up: compounds increasing NF-kB expression in human neuronal cells | fold change at 12.5 µM | NF-kB reporter expression; hits give high values | actives 1.6% (n = 190,000); in the data active = fold change above about 3.3
STAT1 act-1: increases IFN-gamma driven STAT1 reporter signal; NIH 3T3 STAT1-luciferase reporter, luminescence; 100% = IFN-gamma alone, no compound; activation (% of control), % at 5.5 µM; actives 2.6% (n = 200,000); AID 932;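 active = activation above the screen-wide mean activation plus 3 SD, cut at about 130% in these data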
STAT3 act-1: increases IL-6 driven STAT3 reporter signal; activation (% of control), % at 5.6 µM; actives 0.91% (n = 190,000); AID 871; U3A cells, IL-6 STAT3-luciferase reporter, luminescence; 100% = signal with IL-6 EC80 alone;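 active = activation above the screen-wide mean of compound activation plus 3 SD, cut at about 130% in these data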
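system = STAT3-luciferase reporter U3A cells | reagent = IL-6 stimulus at 33 ng/mL final | timing = 1 h compound pre-exposure, 6 h IL-6 stimulation, 37 °C | measured by = luminescence | evaluation = % activation versus median of IL-6-stimulated wells | control set = IL-6-only wells as 100% reference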
STAT1 inh: reduces IFN-gamma driven STAT1 reporter signal | NIH 3T3 STAT1-luciferase reporter, luminescence | actives 0.35% (n = 200,000) | inhibition, % at 5.5 µM;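 active = inhibition above a set limit, the mean inhibition across all tested compounds plus 3 SD, cut at about 34% in these data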
STAT3 act-2: confirmation of STAT3 signaling activators | U3A STAT3-luciferase reporter, IL-6 potentiation, luminescence; U3A cells lack STAT1; 100 means same as IL-6 alone | potentiation (% of control), % at 5.7 µM | shares compounds with STAT3 act-1 | actives 64% (n = 1,200);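 active = percent activation of the STAT3 luciferase reporter above a set limit taken from the earlier primary screen, cut at about 130% in these data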
NFkB act STAT3ct: NF-kappaB activation in STAT3 activator counter-screen | shares compounds with STAT3 act-1 | human cells, NF-kappaB reporter activation | activation (% of control), % at 5.7 µM | actives 11% (n = 1,200) | AID 1309; in the data active = activation above about 120%;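 also: reporter induced by TNF-alpha stimulation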
STAT1 act-2: STAT1 activation in STAT3 activator counter-screen; shares compounds with STAT3 act-1; NIH 3T3 STAT1-luciferase reporter, IFN-gamma, luminescence; activation (% of control), % at 5.7 µM; actives 13% (n = 1,200); AID 1318;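 active = activation above the solvent-only control well mean plus 3 SD, set per screening run, cut at about 120% in these data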
A number is an active result. In the library only some 4.9% were active in any assay of this set; here they are far more common.

Results for Brc1ccccc1C1=Nn2c(nnc2-c2ccccc2)SC1 ?
APP 5'UTR act: inactive; STAT3 inh: inactive; NF-kB expr up: inactive; STAT1 act-1: inactive; STAT3 act-1: 136.7; STAT1 inh: inactive; STAT3 act-2: 140.3; NFkB act STAT3ct: inactive; STAT1 act-2: inactive

Results for CC(=O)/C(N=Nc1cc(C)ccc1O)=C(\C)O ?
APP 5'UTR act: inactive; STAT3 inh: inactive; NF-kB expr up: inactive; STAT1 act-1: inactive; STAT3 act-1: 149; STAT1 inh: inactive; STAT3 act-2: 150; NFkB act STAT3ct: inactive; STAT1 act-2: inactive

How did COC(=O)C1=C(C)NC2=C(C(=O)CCC2)C1c1coc2ccccc2c1=O (stereo not drawn) do in these assays?
APP 5'UTR act: inactive; STAT3 inh: inactive; NF-kB expr up: inactive; STAT1 act-1: inactive; STAT3 act-1: 139; STAT1 inh: inactive; STAT3 act-2: 147; NFkB act STAT3ct: inactive; STAT1 act-2: inactive

How did COc1cc(NC(=O)c2noc3c2CCC3)c(OC)cc1Cl do in these assays?
APP 5'UTR act: inactive; STAT3 inh: inactive; NF-kB expr up: inactive; STAT1 act-1: inactive; STAT3 act-1: 146; STAT1 inh: inactive; STAT3 act-2: 157; NFkB act STAT3ct: inactive; STAT1 act-2: inactive

How did COc1ccc(-c2ccc(-c3nnc(-c4cc(OC)ccc4OC)o3)cc2)cc1 do in these assays?
APP 5'UTR act: inactive; STAT3 inh: inactive; NF-kB expr up: inactive; STAT1 act-1: inactive; STAT3 act-1: 138.3; STAT1 inh: inactive; STAT3 act-2: inactive; NFkB act STAT3ct: inactive; STAT1 act-2: inactive

How did COC(=O)c1sc(S(=O)(=O)Nc2ccc3cn[nH]c3c2)c(C(=O)OC)c1C do in these assays?
APP 5'UTR act: inactive; STAT3 inh: inactive; NF-kB expr up: inactive; STAT1 act-1: inactive; STAT3 act-1: 147; STAT1 inh: inactive; STAT3 act-2: 147; NFkB act STAT3ct: inactive; STAT1 act-2: inactive

How did O=C(NNS(=O)(=O)c1ccc(Br)cc1)c1cccs1 do in these assays?
APP 5'UTR act: inactive; STAT3 inh: inactive; NF-kB expr up: inactive; STAT1 act-1: inactive; STAT3 act-1: inactive; STAT1 inh: inactive

How did CC(C)(C)C1(O)CC(C(F)(F)F)=NN1C(=O)Cc1ccc([N+](=O)[O-])cc1 (stereo not drawn) do in these assays?
APP 5'UTR act: inactive; STAT3 inh: inactive; NF-kB expr up: inactive; STAT1 act-1: inactive; STAT3 act-1: 137; STAT1 inh: inactive; STAT3 act-2: 152; NFkB act STAT3ct: inactive; STAT1 act-2: inactive

What do the screens show for `CCn1cc(C(=O)Nc2ccc(OC)c(S(=O)(=O)N3CCCCC3)c2)c(=O)c2ccc(C)nc21`?
APP 5'UTR act: inactive; STAT3 inh: inactive; NF-kB expr up: inactive; STAT1 act-1: inactive; STAT3 act-1: inactive; STAT1 inh: inactive

Results for CC1(NC(=O)CC[N+](C)(C)CCO)CS(=O)(=O)CC1S(=O)(=O)[O-] (stereo not drawn) ?
APP 5'UTR act: inactive; STAT3 inh: inactive; NF-kB expr up: inactive; STAT1 act-1: inactive; STAT3 act-1: inactive; STAT1 inh: inactive

Results for O=C1Nc2ccc(Br)cc2C12NNc1ccccc1O2 (stereo not drawn) ?
APP 5'UTR act: inactive; STAT3 inh: inactive; NF-kB expr up: inactive; STAT1 act-1: inactive; STAT3 act-1: 141.3; STAT1 inh: inactive; STAT3 act-2: inactive; NFkB act STAT3ct: inactive; STAT1 act-2: inactive

How did COc1ccc(Cl)cc1NC(=O)Nc1ccc(Br)cn1 do in these assays?
APP 5'UTR act: inactive; STAT3 inh: inactive; NF-kB expr up: inactive; STAT1 act-1: inactive; STAT3 act-1: 160; STAT1 inh: inactive; STAT3 act-2: 144; NFkB act STAT3ct: inactive; STAT1 act-2: inactive

What do the screens show for `COCCn1c(C)cc(C(=O)CSc2n[nH]c(N)n2)c1C`?
APP 5'UTR act: inactive; STAT3 inh: inactive; NF-kB expr up: inactive; STAT1 act-1: inactive; STAT3 act-1: inactive; STAT1 inh: inactive

What do the screens show for `COc1ccc(Nc2ccc3c(c2)=NC2(CCCCC2)[N+]=3[O-])cc1`?
APP 5'UTR act: inactive; STAT3 inh: inactive; NF-kB expr up: inactive; STAT1 act-1: inactive; STAT3 act-1: inactive; STAT1 inh: inactive

How did C=CCNc1sc(C(=O)c2ccccc2)c(N)c1-c1nc2ccccc2s1 do in these assays?
APP 5'UTR act: inactive; STAT3 inh: inactive; NF-kB expr up: inactive; STAT1 act-1: inactive; STAT3 act-1: 143; STAT1 inh: inactive; STAT3 act-2: inactive; NFkB act STAT3ct: inactive; STAT1 act-2: inactive

How did O=C(Nc1ccc(N2CCCC2)cc1)c1ccc2ccccc2c1 do in these assays?
APP 5'UTR act: inactive; STAT3 inh: inactive; NF-kB expr up: inactive; STAT1 act-1: inactive; STAT3 act-1: inactive; STAT1 inh: inactive

Results for O=C(NCCOc1ccccc1)c1ccccc1NC(=O)C1CCCO1 (stereo not drawn) ?
APP 5'UTR act: inactive; STAT3 inh: inactive; NF-kB expr up: inactive; STAT1 act-1: inactive; STAT3 act-1: 139.6; STAT1 inh: inactive; STAT3 act-2: 138.1; NFkB act STAT3ct: inactive; STAT1 act-2: 130.9

What do the screens show for `CSCCC(NC(=O)c1ccccc1)C(=O)Nc1ccc(NC(C)=O)cc1` (stereo not drawn)?
APP 5'UTR act: inactive; STAT3 inh: inactive; NF-kB expr up: inactive; STAT1 act-1: inactive; STAT3 act-1: inactive; STAT1 inh: inactive

What do the screens show for `O=C(Nc1ccc(Cl)cc1)/C(=C/c1ccc([N+](=O)[O-])cc1)c1nc2ccccc2s1`?
APP 5'UTR act: inactive; STAT3 inh: inactive; STAT1 act-1: inactive; STAT3 act-1: inactive; STAT1 inh: inactive

How did CCOC(=O)c1sc(NCc2ccco2)c(-c2nc3ccccc3s2)c1N do in these assays?
APP 5'UTR act: inactive; STAT3 inh: inactive; NF-kB expr up: inactive; STAT1 act-1: inactive; STAT3 act-1: 158; STAT1 inh: inactive; STAT3 act-2: 136; NFkB act STAT3ct: inactive; STAT1 act-2: inactive

What do the screens show for `CCCCCCC1CCC(C(=O)N2CCOCC2)CC1` (stereo not drawn)?
APP 5'UTR act: inactive; STAT3 inh: inactive; NF-kB expr up: inactive; STAT1 act-1: inactive; STAT3 act-1: inactive; STAT1 inh: inactive

What do the screens show for `COc1cc(NC(=O)c2cc(C(C)C)on2)cc(OC)c1OC`?
APP 5'UTR act: inactive; STAT3 inh: inactive; NF-kB expr up: inactive; STAT1 act-1: inactive; STAT3 act-1: inactive; STAT1 inh: inactive

How did COc1cccc(C(=O)OCC(=O)c2c[nH]c3ccccc23)c1O do in these assays?
APP 5'UTR act: inactive; STAT3 inh: inactive; NF-kB expr up: inactive; STAT1 act-1: inactive; STAT3 act-1: 144; STAT1 inh: inactive; STAT3 act-2: 138; NFkB act STAT3ct: inactive; STAT1 act-2: inactive

What do the screens show for `O=C(Nc1ccncc1)c1cccc(F)c1`?
APP 5'UTR act: inactive; STAT3 inh: inactive; NF-kB expr up: inactive; STAT1 act-1: inactive; STAT3 act-1: inactive; STAT1 inh: inactive
